Test results: article PMC9309012 (Journal of medicinal chemistry, 2021)
pIC50: −log10 of the molar value. Entries after “also recorded” stand apart in the source; their conditions may differ.

Tests used:
[1] = tested on: TrxR in T. vaginalis; settings: read-out: IC50, TrxR inhibition; cited from earlier work
[2] = tested on: T. vaginalis strains (four MzS, four MzR); test: Drug susceptibility of Mz-sensitive and Mz-resistant T. vaginalis lines; assay type: cell-based, Trichomonas vaginalis; settings: for activity against Mz-resistant T. vaginalis lines: four Mz-resistant clinical isolates
In short: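 Trophozoites were cultured at 37 °C in TYM Diamond's medium with 180 μM ferrous ammonium sulphate. Compound stocks were diluted in PBS to 75 μM, then serially diluted 1:3. Plates held 5 × 10^3 trophozoites/well and were incubated 24 h at 37 °C anaerobically. ATP luminescence (BacTiter-Glo) read growth and viability, and curves gave EC50. Replicates: n≥3, mean + SEM. MzS versus MzR groups were compared by unpaired t-test.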

[3] = tested on: T. foetus; test: In vitro activity against T. foetus; assay type: cell-based; settings: compared with T. vaginalis F1623
[4] = tested on: HeLa cells; test: Cytotoxicity assay in human HeLa cells; assay type: cell-based; settings: for human cytotoxicity: HeLa cells, 48 h, described in words (Fig. 2-4)
[5] = tested on: T. vaginalis F1623; settings: previously discovered; cited from earlier work
[6] = tested on: sensitive T. vaginalis strain; test: Synergy of gold; assay type: cell-based, Trichomonas vaginalis; settings: 24 h
[7] = tested on: T. vaginalis F1623; test: T. vaginalis 24 h growth and survival assay; assay type: cell-based, Trichomonas vaginalis; settings: for trichomonacidal activity: T. vaginalis F1623, 24 h, described in words (Fig. 2-4); for reduced trichomonacidal activity compared to the chloride counterparts: bromide and iodide vs chloride complexes (4, 10)
[8] = tested on: T. foetus D1; test: Murine vaginal trichomonad infection model; assay type: in vivo, BALB/cJ mice; settings: 4 days after infection, Wright-Giemsa stain
[9] = intravaginal administration compared to a single oral dose; cited from earlier work
[10] = tributyl vs triethyl phosphine compound

Q: With `CC(=O)OC[C@H]1O[C@@H]([S-])[C@H](OC(C)=O)[C@@H](OC(C)=O)[C@@H]1OC(C)=O.CCP(CC)CC.[Au+]` [AF, reference compound] as the compound, how does the pIC50 [1] read?
A: The pIC50 was ~7.00.

Q: What about the “activity against Mz-resistant T. vaginalis lines” value [2] of the same compound?
A: The value was “sensitive”.

Q: And the “activity against T. foetus in vitro” value [3]?
A: Its value is “as active against T. foetus in vitro as they were against T. vaginalis”.

Q: And the human cytotoxicity [4]?
A: Its human cytotoxicity is “slightly more toxic against human cells than the parasite”.

Q: What about the “activity against T. vaginalis / trichomonads” value [5] of the same compound?
A: Its value is “low μM range”.

Q: What about the “interference or synergy with the activity of Mz” value [6] of the same compound?
A: The value was “neither compound 4 nor AF interfered or synergized”.

Q: For `OCC1OC([S-])C(O)C(O)C1O.[Au+]` (stereo not drawn) [ATG, 3,4,5-trihydroxy-6-(hydroxymethyl)oxane-2-thiolate gold (I), reference compound], which trichomonacidal activity [7] is on record?
A: Its trichomonacidal activity is “barely showed activity”.

Q: For `O.O=C([O-])CC([S-])C(=O)[O-].[Au+].[Na+].[Na+]` (stereo not drawn) [ATM, (1,2-Dicarboxyethylthio) disodium salt hydrate gold(I), reference compound], which trichomonacidal activity [7] is on record?
A: Its trichomonacidal activity is “barely showed activity”.

Q: What does the source list for `CC[P+](CC)(CC)[Au-][S]C(CC(=O)O)C(=O)O` (stereo not drawn) [Compound 2, S-Triethylphosphine gold(I) thiomalic acid]?
A: trichomonacidal activity [7]: improved trichomonacidal activity similar to AF; human cytotoxicity [4]: toxic in human cells

Q: For `CC[P](CC)(CC)[Au][c]1n(-c2c(C)cc(C)cc2C)cc[n+]1-c1c(C)cc(C)cc1C.[Cl-]` [Compound 3, [Triethylphosphine-(bis(2,4,6-trimethylphenyl)imidazol-2-ylidene)]gold(I) chloride], which trichomonacidal activity [7] is on record?
A: The trichomonacidal activity was “did not enhance trichomonacidal activity”.

Q: What about the human cytotoxicity [4] of the same compound?
A: The human cytotoxicity was “strongly increased human cytotoxicity”.

Q: For `CCP(CC)CC.[Au+].[Cl-]` [Compound 4, (Tri-n-ethylphosphine)gold(I) chloride], which trichomonacidal activity [7] is on record?
A: Its trichomonacidal activity is “slightly increased activity against T. vaginalis; also recorded: low μM range”.

Q: What about the “activity against Mz-resistant T. vaginalis lines” value [2] of the same compound?
A: Its value is “sensitive”.

Q: And the “activity against T. foetus in vitro” value [3]?
A: The value was “as active against T. foetus in vitro as they were against T. vaginalis”.

Q: What about the “histological analysis of vaginal tract” value [8] of the same compound?
A: Its value is “disappearance of T. foetus trophozoites from the vaginal lumen”.

Q: What about the human cytotoxicity [4] of the same compound?
A: Its human cytotoxicity is “markedly reduced human cytotoxicity; also recorded: decreased human cytotoxicity”.

Q: And the “interference or synergy with the activity of Mz” value [6]?
A: The value was “neither compound 4 nor AF interfered or synergized”.

Q: For `C[P+](C)(C)[Au-][Cl]` [Compound 10, (Tri-n-methylphosphine)gold(I) chloride], which trichomonacidal activity [7] is on record?
A: Its trichomonacidal activity is “low μM range”.

Q: And the “activity against Mz-resistant T. vaginalis lines” value [2]?
A: Its value is “sensitive”.

Q: What about the “activity against T. foetus in vitro” value [3] of the same compound?
A: The value was “as active against T. foetus in vitro as they were against T. vaginalis”.

Q: What about the human cytotoxicity [4] of the same compound?
A: The human cytotoxicity was “decreased human cytotoxicity”.

Q: What does the source list for `C[P+](C)(C)[Au-][P+](C)(C)C.[Cl-]` [Compound 13, Bis(trimethylphosphine)gold(I) chloride]?
A: trichomonacidal activity [7]: as or moderately more active; human cytotoxicity [4]: as or moderately more active

Q: What does the source list for `CCC[P+](CCC)(CCC)[Au-][P+](CCC)(CCC)CCC.[Cl-]` [Compound 15, Bis(tri-n-propylphosphine)gold(I) chloride]?
A: trichomonacidal activity [7]: as or moderately more active; human cytotoxicity [4]: as or moderately more active

Q: What does the source list for `CC(C)[P+]([Au-][P+](C(C)C)(C(C)C)C(C)C)(C(C)C)C(C)C.[Cl-]` [Compound 16, Bis(triisopropylphosphine)gold(I) chloride]?
A: trichomonacidal activity [7]: as or moderately more active; human cytotoxicity [4]: as or moderately more active

Q: Which trichomonacidal activity [7] does the source give for `CC(C)(C)[PH+](C(C)(C)C)C(C)(C)C.[Cl][Au]` [Compound 17, (Tri-tert-butylphosphine)gold(I) chloride] here?
A: The trichomonacidal activity was “inactive”.

Q: What about the human cytotoxicity [4] of the same compound?
A: The human cytotoxicity was “inactive”.

Q: Which results are given for `Cc1ncc([N+](=O)[O-])n1CCO` [Mz, metronidazole, reference compound]?
A: decrease in systemic exposure [9]: 96–98%; loss in Mz susceptibility ([2]; four Mz-resistant lines compared to four susceptible lines): 20- to 100 fold

Q: Which results are given for “(1-Thio-β-D-glucopyranosato) (triethylphosphine) gold(I) [Compound 1]”?
A: trichomonacidal activity [7]: improved trichomonacidal activity similar to AF; human cytotoxicity [4]: toxic in human cells

Q: With “(2,3,4,6-Tetra-O-acetyl-1-thio-β-D-galacotopyranosato)(butylphosphine) gold(I) [Compound 5]” as the compound, how does the “lower activity against T. vaginalis than triethyl partner” value [7, 10] read?
A: Its value is ~ 10 fold.

Q: What about the “lower activity against human cells than triethyl partner” value [4, 10] of the same compound?
A: Its value is ~ 10 fold.

Q: Which results are given for “(Tri-n-butylphosphine)gold(I) chloride [Compound 9]”?
A: trichomonacidal activity [7]: abolished all activity; also recorded: inactive; human cytotoxicity [4]: abolished all activity; also recorded: inactive

Q: For “(Tri-n-propylphosphine)gold(I) chloride [Compound 11]”, which trichomonacidal activity [7] is on record?
A: The trichomonacidal activity was “low μM range”.

Q: What about the human cytotoxicity [4] of the same compound?
A: Its human cytotoxicity is “decreased human cytotoxicity”.

Q: Which “reduced trichomonacidal activity compared to the chloride counterparts” value (“reduced trichomonacidal activity” for short) [7] does the source give for “(Triethylphosphine)gold(I) bromide [Compound 24]” here?
A: The value was 5- to 10 fold.

Q: Which “reduced trichomonacidal activity” value [7] does the source give for “(Triethylphosphine)gold(I) iodide [Compound 26]” here?
A: Its value is 5- to 10 fold.

Q: Which trichomonacidal activity [7] does the source give for “(Triisopropylphosphine)gold(I) chloride [Compound 12]” here?
A: Its trichomonacidal activity is “low μM range”.

Q: What about the human cytotoxicity [4] of the same compound?
A: Its human cytotoxicity is “decreased human cytotoxicity”.

Q: For “(Trimethylphosphine)gold(I) bromide [Compound 23]”, which “reduced trichomonacidal activity” value [7] is on record?
A: The value was 5- to 10 fold.

Q: With “(Trimethylphosphine)gold(I) iodide [Compound 25]” as the compound, how does the “reduced trichomonacidal activity” value [7] read?
A: Its value is 5- to 10 fold.

Q: What does the source list for “Bis(triethylphosphine)gold(I) chloride [Compound 14]”?
A: trichomonacidal activity [7]: as or moderately more active; human cytotoxicity [4]: as or moderately more active
